Experiments:
[1] = biological target: T1, Adrenergic receptor alpha-1 (Homo sapiens, UniProt P35348+P25100+P35368); test: (§1) In vitro binding affinity towards Alpha-1 adrenergic receptor by displacing [3H]prazosin radioligand; type: protein assay
T1 sequence (P35348 whole entry): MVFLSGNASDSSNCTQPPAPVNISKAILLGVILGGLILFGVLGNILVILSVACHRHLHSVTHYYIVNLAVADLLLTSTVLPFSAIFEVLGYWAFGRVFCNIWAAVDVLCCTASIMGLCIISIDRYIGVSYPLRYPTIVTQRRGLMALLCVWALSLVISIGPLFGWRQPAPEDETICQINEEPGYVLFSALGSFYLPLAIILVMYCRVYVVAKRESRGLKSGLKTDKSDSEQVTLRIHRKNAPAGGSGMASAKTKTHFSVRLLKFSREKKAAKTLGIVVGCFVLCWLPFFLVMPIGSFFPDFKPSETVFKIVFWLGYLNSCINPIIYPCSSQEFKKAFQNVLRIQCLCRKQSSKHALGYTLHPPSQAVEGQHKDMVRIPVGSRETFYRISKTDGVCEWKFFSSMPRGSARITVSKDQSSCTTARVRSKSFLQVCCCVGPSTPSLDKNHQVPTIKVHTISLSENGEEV
T1 sequence (P25100 whole entry): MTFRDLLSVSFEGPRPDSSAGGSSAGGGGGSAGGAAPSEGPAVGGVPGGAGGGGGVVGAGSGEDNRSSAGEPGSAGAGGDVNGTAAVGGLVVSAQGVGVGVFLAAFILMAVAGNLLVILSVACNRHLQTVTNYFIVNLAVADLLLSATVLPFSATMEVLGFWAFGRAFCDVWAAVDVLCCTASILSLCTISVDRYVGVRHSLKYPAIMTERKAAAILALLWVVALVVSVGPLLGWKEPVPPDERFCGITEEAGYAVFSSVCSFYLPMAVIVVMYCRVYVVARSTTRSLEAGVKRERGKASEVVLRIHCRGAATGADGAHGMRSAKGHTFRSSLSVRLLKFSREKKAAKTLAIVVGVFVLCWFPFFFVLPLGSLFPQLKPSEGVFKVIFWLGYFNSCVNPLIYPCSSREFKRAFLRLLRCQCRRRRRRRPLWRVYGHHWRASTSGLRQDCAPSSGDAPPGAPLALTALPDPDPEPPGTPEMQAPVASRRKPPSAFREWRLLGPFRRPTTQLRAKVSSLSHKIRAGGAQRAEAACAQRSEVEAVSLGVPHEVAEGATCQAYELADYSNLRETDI
T1 sequence (P35368 whole entry): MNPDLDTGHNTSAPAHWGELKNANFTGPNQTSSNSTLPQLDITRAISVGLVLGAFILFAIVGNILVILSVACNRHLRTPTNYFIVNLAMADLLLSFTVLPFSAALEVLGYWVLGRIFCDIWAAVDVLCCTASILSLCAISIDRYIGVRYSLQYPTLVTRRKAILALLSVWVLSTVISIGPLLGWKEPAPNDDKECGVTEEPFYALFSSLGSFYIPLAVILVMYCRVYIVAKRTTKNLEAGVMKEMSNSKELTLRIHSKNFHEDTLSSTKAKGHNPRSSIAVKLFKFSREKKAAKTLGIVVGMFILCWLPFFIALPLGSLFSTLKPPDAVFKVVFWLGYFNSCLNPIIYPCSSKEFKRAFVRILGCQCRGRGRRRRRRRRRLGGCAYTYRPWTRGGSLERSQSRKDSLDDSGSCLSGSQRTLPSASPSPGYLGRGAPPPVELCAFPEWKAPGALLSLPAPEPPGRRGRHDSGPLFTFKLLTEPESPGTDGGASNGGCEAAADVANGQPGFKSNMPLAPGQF

[2] = biological target: Glutamate [NMDA] receptor; test: Displacement of [3H]25-6981 from N-methyl-D-aspartate glutamate receptor; type: protein-complex assay
[3] = biological target: Adrenergic receptor alpha-1 (Homo sapiens) (UniProt P35348+P25100+P35368); test: Selectivity ratio of alpha-1 receptor to that of NMDA was determined; type: protein assay
[4] = biological target: T2, Alpha-1A adrenergic receptor (Homo sapiens, UniProt P35348); test: as §1
T2 sequence (P35348 whole entry): T1 sequence (P35348 whole entry)

Mus musculus = test: In vivo evaluation for sound induced seizures in DBA/2 mice on intraperitoneal administration of compound 30 minutes before testing; type: functional; conditions: ip
Procedure, shortened: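 Mice given the compound intraperitoneally, then tested in the standard sound-induced seizure assay. An ED50 in mg/kg was derived for protection.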

[5] = biological target: Glutamate receptor ionotropic, NMDA 2A (Rattus norvegicus, UniProt P35439+Q00959); test: Evaluated for in vitro inhibition of recombinant rat NR1C/2A receptor expressed in xenopus oocytes; type: cell-based, Oocyte
Procedure, shortened: (§2)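 Two-electrode voltage clamp on Xenopus oocytes expressing recombinant rat NMDA receptors, NR1C/2A or NR1C/2B subunit combination. Concentrations spanned 10 nM–[…]. Values are the geometric mean of three experiments.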

[6] = biological target: Glutamate receptor ionotropic, NMDA 2B (Rattus norvegicus, UniProt P35439+Q00960); test: Evaluated for in vitro inhibition of recombinant rat NR1C/2B receptor expressed in xenopus oocytes; type: cell-based, Oocyte; procedure, shortened: as §2
Sequence of Glutamate receptor ionotropic, NMDA 2B (Q00960 whole entry, one chain of several): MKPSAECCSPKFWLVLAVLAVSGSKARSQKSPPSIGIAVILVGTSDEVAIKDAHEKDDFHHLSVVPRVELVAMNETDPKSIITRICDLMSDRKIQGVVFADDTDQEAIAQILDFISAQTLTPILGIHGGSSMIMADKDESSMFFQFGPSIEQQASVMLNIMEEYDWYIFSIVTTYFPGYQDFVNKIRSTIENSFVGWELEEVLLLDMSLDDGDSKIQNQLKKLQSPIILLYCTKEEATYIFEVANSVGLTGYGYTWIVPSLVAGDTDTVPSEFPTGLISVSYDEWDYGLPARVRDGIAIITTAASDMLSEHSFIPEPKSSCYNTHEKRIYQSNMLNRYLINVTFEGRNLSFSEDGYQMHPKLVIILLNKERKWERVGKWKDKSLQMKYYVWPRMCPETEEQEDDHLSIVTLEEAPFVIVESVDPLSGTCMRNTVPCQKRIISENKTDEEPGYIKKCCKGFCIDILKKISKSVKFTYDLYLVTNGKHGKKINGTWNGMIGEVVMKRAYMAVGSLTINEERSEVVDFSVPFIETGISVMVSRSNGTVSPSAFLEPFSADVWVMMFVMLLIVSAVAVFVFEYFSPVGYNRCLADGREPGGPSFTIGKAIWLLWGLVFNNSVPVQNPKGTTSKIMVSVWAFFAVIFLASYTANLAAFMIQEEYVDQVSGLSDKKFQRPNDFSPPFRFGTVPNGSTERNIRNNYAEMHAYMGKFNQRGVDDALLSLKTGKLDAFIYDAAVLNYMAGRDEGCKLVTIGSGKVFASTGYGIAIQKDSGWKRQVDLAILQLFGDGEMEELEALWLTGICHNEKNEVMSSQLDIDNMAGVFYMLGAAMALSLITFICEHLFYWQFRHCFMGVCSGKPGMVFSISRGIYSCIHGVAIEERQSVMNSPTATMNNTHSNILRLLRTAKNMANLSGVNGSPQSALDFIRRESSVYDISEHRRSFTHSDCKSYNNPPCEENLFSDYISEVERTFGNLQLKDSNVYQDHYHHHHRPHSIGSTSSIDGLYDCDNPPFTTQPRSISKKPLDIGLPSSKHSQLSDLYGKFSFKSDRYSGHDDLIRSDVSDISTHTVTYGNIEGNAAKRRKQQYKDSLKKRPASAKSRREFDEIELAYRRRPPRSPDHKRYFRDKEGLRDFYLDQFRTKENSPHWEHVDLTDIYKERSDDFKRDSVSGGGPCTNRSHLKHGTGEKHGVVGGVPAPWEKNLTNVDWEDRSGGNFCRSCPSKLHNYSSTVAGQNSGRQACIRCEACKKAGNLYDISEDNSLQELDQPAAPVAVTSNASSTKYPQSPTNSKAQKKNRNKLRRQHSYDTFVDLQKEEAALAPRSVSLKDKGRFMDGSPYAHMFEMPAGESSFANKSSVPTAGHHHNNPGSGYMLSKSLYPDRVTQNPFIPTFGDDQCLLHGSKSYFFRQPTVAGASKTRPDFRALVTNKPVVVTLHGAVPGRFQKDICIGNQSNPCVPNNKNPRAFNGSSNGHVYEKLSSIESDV

Sequence of Glutamate receptor ionotropic, NMDA 2A (Q00959 whole entry, one chain of several): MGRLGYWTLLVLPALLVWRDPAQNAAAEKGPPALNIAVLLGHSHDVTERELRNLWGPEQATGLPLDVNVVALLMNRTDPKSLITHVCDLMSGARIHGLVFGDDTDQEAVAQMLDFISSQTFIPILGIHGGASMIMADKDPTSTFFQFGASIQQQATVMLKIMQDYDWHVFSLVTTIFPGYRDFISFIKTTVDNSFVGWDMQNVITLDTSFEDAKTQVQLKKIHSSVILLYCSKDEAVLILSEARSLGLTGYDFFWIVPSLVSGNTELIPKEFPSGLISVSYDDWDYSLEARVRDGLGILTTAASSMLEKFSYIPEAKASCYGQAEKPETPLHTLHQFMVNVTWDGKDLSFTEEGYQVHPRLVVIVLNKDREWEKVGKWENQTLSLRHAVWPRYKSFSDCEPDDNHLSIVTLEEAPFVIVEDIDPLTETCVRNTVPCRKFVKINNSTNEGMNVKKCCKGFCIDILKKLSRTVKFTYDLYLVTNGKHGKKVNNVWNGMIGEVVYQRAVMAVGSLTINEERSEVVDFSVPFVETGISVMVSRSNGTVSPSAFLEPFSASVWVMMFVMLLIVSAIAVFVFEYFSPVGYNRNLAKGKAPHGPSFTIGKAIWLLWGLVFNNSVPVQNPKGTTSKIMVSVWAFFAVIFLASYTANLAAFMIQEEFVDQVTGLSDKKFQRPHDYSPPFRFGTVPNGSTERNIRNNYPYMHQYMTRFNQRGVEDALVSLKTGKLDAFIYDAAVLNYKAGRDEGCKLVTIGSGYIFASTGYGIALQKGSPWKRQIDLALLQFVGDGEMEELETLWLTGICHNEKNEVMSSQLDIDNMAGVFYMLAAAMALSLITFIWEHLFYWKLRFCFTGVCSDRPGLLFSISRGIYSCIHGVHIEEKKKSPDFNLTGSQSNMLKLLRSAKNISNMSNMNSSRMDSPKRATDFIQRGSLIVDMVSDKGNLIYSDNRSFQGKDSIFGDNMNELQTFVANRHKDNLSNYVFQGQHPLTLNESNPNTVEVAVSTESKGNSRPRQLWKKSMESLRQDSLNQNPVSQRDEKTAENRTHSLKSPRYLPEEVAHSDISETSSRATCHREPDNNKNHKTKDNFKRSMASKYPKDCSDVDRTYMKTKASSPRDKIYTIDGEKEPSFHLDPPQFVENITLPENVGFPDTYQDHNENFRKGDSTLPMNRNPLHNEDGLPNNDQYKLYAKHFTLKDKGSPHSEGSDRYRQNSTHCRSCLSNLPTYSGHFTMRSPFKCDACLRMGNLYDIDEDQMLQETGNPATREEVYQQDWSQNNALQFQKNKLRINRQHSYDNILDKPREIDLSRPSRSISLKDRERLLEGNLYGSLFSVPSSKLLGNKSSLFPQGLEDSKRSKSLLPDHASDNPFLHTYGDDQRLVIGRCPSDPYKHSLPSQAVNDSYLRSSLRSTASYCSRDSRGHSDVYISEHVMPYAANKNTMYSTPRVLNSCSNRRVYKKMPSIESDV

| SMILES | Ki [1] | Ki [2] | Selectivity ratio [3] | Ki [4] | IC50 [5] | IC50 [6] | ED50 (Mus musculus) |
| --- | --- | --- | --- | --- | --- | --- | --- |
| Oc1ccc(CC(O)CN2CCC(O)(Cc3ccccc3)CC2)cc1 (stereo not given) | 4512 nM | 22.6 nM | 200 | – | – | – | – |
| COC(Cc1ccc(O)cc1)CN1CCC(Cc2ccccc2)CC1 (stereo not given) | 305 nM | – | 15 | – | – | – | – |
| Oc1ccc(C(O)CCN2CCC(Cc3ccccc3)CC2)cc1 (stereo not given) | 24.4 nM | 3.8 nM | 6 | – | – | – | – |
| O=C(Cc1ccc(O)cc1)CN1CCC(Cc2ccccc2)CC1 | 610 nM | 22.6 nM | 27 | – | – | – | – |
| Oc1ccc(CC(O)CN2CCC(O)(Cc3ccc(Br)cc3)CC2)cc1 (stereo not given) | 2439 nM | – | 216 | – | – | – | – |
| C[C@@H](CN1CCC(Cc2ccccc2)CC1)[C@@H](O)c1ccc(O)cc1 | 180 nM | 5.6 nM | 32 | – | – | – | – |
| CC(Cc1ccc(O)cc1)CN1CCC(Cc2ccccc2)CC1 (stereo not given) | 91.5 nM | 3.4 nM | 27 | – | – | – | – |
| Oc1ccc(CC(O)CN2CCC(Cc3ccccc3)CC2)cc1 (stereo not given) | 305 nM | – | 80 | – | – | – | – |

Continued, in another order:

| Ki [1] | Ki [2] | Selectivity ratio [3] | Ki [4] | IC50 [5] | IC50 [6] | SMILES | ED50 (Mus musculus) |
| --- | --- | --- | --- | --- | --- | --- | --- |
| – | 4.9 nM | – | 7300 nM | > 10000 nM | 19 nM | Cc1ccc(CC2(O)CCN(C[C@H](O)Cc3ccc(O)cc3)CC2)cc1 | 10 mg/kg |
| 5610 nM | 15 nM | 374 | – | – | – | Oc1ccc(CC(O)CN2CCC(O)(Cc3ccc(Cl)cc3)CC2)cc1 (stereo not given) | – |
| – | 7.5 nM | – | 7300 nM | – | – | Cc1ccc(CC2(O)CCN(C[C@@H](O)Cc3ccc(O)cc3)CC2)cc1 | 25 mg/kg |
| 5915 nM | 7.5 nM | 789 | – | – | – | Cc1ccc(CC2(O)CCN(CC(O)Cc3ccc(O)cc3)CC2)cc1 (stereo not given) | – |

Reference: ChEMBL document CHEMBL1133913, “Discovery of (R)-1-[2-hydroxy-3-(4-hydroxy-phenyl)-propyl]-4-(4-methyl-benzyl)-piperidin-4-ol: a novel NR1/2B subtype selective NMDA receptor antagonist” (Bioorg Med Chem Lett, 2001)
